Measured values taken from ChEMBL document CHEMBL1132195, “cycloSal-Pronucleotides of 2',3'-dideoxyadenosine and 2', 3'-dideoxy-2',3'-didehydroadenosine: synthesis and antiviral evaluation of a highly efficient nucleotide delivery system” (J Med Chem, 1999).

Assays:
[1] = system: Human immunodeficiency virus 1; test: In vitro inhibition of HIV-1 replication in human T-lymphocytic cells (CEM).; type: functional, organism-based
Method in brief: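 CEM cells at 4×10^5 cells/mL infected with HIV-1 or HIV-2 (strain ROD, stocks grown in MT-4 cells) at ~100 CCID50 per mL. Infected cells mixed 1:1 with compound dilutions.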

[2] = Hydrolysis half life in glycine/HCl buffer at the specified pH of 1.5; type: ADME; settings: pH 1.5
Method in brief: (§1)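 Compound diluted from DMSO stock to 0.71 mM final in 24.8 mM buffer at 37 °C, with AZT as internal standard. Buffers: phosphate (Sörensen) pH 7.3; glycine/HCl pH 3.0 or 1.5. Aliquots stopped by freezing and analysed by RP-HPLC at 260 nm. Rate constant taken from the log degradation slope, half-life calculated from it; mean of duplicates.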

C3H/3T3 [3] = test: Minimal cytotoxic concentration required to cause morphological alteration of C3H/3T3 fibroblast culture cells; type: functional; settings: Mus musculus
Method in brief: (§2)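 C3H/3T3 mouse embryo fibroblasts seeded at 20 000 cells/mL, incubated 24 h, infected with 80 focus-forming units of MSV for 120 min, then given fresh medium with compound dilutions. Transformation scored microscopically after 6 days; EC50 is the concentration giving 50% inhibition of transformation. MCC is the lowest concentration causing microscopically visible morphological alteration of the fibroblast cultures.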

[4] = system: Human immunodeficiency virus 2; test: In vitro inhibition of HIV-2 replication in human T-lymphocytic cells (CEM).; type: functional, organism-based
Method in brief: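 CEM cells at 4×10^5 cells/mL infected with HIV-1 or HIV-2 (strain ROD, stocks grown in MT-4 cells) at ~100 CCID50 per mL. Infected cells mixed 1:1 with compound dilutions. Giant cell formation recorded microscopically after 4-5 days; EC50 is the 50% effective concentration.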

[5] = Hydrolysis half life in phosphate buffer at the specified pH of 7.3; type: ADME; settings: pH 7.3; method in brief: as §1
C3H/3T3 [6] = test: (§3) Effect of compound against Moloney murine sarcoma virus (MSV)-induced transformation of C3H/3T3 embryo murine fibroblasts; type: functional, cell-based, Mus musculus; method in brief: as §2
[7] = Selectivity index by CC50 of CEM cells/EC50 of CEM cells against HIV-1; type: functional, CCRF-CEM
CCRF-CEM = test: In vitro cytotoxic concentration in CEM cells.; type: functional, Homo sapiens
[8] = Partition coefficient (logP); type: physicochemical; settings: octanol/water
Method in brief: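 Compound dissolved in 1-octanol, shaken with an equal volume of water for 10 min and phases separated by centrifugation. Each phase analysed by RP-HPLC with UV detection at 260 nm. P calculated from the peak areas of the aqueous and organic phases.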

[9] = Hydrolysis half life in glycine/HCl buffer at the specified pH of 3.0; type: ADME; settings: pH 3; method in brief: as §1
[10] = Selectivity by CC50 of CEM cells/EC50 of CEM cells against HIV-1; type: functional, CCRF-CEM
C3H/3T3 [11] = test: as §3; type: functional, cell-based; settings: Mus musculus; method in brief: as §2
C3H/3T3 [12] = test: Minimal cytotoxic concentration in C3H/3T3 cells.; type: functional; settings: Mus musculus; method in brief: as §2

| Structure (SMILES) | EC50 ([1]; Human immunodeficiency virus 1) [nM] | half-life [2] [min] | MCC (C3H/3T3 [3]) [µM] | EC50 ([4]; Human immunodeficiency virus 2) [nM] | half-life [5] [h] | EC50 (C3H/3T3 [6]; Mus musculus, C3H/3T3) [nM] | SI [7] | CC50 (CCRF-CEM; Homo sapiens, CCRF-CEM) [nM] | logP ([8]; read-out: logP) | half-life [9] [min] | SI [10] | EC50 [1] [nM] | EC50 [4] [nM] | EC50 (C3H/3T3 [6]; c3h/3t3) [nM] | CC50 (CCRF-CEM) [nM] | logP [8] | EC50 (C3H/3T3 [11]) [nM] | MCC (C3H/3T3 [12]) [µM] |
| --- | --- | --- | --- | --- | --- | --- | --- | --- | --- | --- | --- | --- | --- | --- | --- | --- | --- | --- |
| Cc1cc(C)c2c(c1)COP(=O)(OCC1CCC(n3cnc4c(N)ncnc43)O1)O2 (centres undefined) | 25 | 43.8 | > 50 | 25 | 58.2 | 1140 | 383 | 10000 | 1.35 | 618 | – | – | – | – | – | – | – | – |
| OC[C@@H]1C=C[C@H](n2cnc3ncnc(O)c32)O1 | 4300 | < 0.6 | > 50 | > 50000 | – | > 50000 | 20 | 87000 | -0.89 | < 0.6 | – | – | – | – | – | – | – | – |
| Cc1cc(C)c2c(c1)COP(=O)(OC[C@@H]1C=C[C@H](n3cnc4c(N)ncnc43)O1)O2 (some centres undefined) | 50 | 0.6 | > 50 | 55 | 44.7 | 1140 | 494 | 25000 | 0.95 | 8.4 | – | – | – | – | – | – | – | – |
| Cc1cn([C@H]2C=C[C@@H](CO)O2)c(=O)[nH]c1=O [STAVUDINE] | 180 | – | – | 260 | – | 15000 | – | 56000 | – | – | 311 | – | – | – | – | – | – | – |
| Cc1cccc2c1OP(=O)(OC[C@@H]1C=C[C@H](n3cnc4c(N)ncnc43)O1)OC2 (some centres undefined) | 65 | 0.588 | > 50 | 190 | 32.3 | 1240 | 746 | 49000 | 0.63 | 9 | – | – | – | – | – | – | – | – |
| COc1ccc2c(c1)COP(=O)(OC[C@@H]1C=C[C@H](n3cnc4c(N)ncnc43)O1)O2 (stereo in doubt; 10b (f)) | – | – | – | – | – | – | 932 | – | – | – | – | 43 | 50 | 2830 | 40000 | 0.48 | – | – |
| Cc1cccc2c1OP(=O)(OCC1CCC(n3cnc4c(O)ncnc43)O1)OC2 (centres undefined) | 1100 | 12 | > 50 | 700 | 44.5 | > 50000 | 53 | 58000 | 0.14 | 180 | – | – | – | – | – | – | – | – |
| COc1ccc2c(c1)COP(=O)(OC[C@@H]1C=C[C@H](n3cnc4c(N)ncnc43)O1)O2 (stereo in doubt; 10b) | – | 0.66 | – | – | 14.5 | – | 962 | – | – | 8.4 | – | 80 | 65 | 1210 | 77000 | – | – | – |
| Cc1cn([C@H]2C[C@H](N=[N+]=[N-])[C@@H](CO)O2)c(=O)[nH]c1=O [ZIDOVUDINE] | – | – | – | 6 | – | > 100000 | – | > 100000 | 0.025 | – | – | – | – | – | – | – | – | – |
| OCC1CCC(n2cnc3ncnc(O)c32)O1 (centres undefined) | 3500 | 1.8 | > 50 | 4000 | – | > 50000 | 44 | 156000 | -1.25 | 12 | – | – | – | – | – | – | – | – |
| Nc1ncnc2c1ncn2C1CCC(COP2(=O)OCc3ccccc3O2)O1 (centres undefined) | 30 | 36 | > 50 | 130 | 17 | – | 3096 | 93000 | – | 774 | – | – | – | – | – | 0.59 | 2860 | – |
| Nc1ncnc2c1ncn2[C@H]1C=C[C@@H](COP2(=O)OCc3ccccc3O2)O1 (some centres undefined) | 65 | 0.6 | > 50 | 350 | 10.3 | 300 | 1329 | 86000 | 0.36 | 8.4 | – | – | – | – | – | – | – | – |
| Nc1ncnc2c1ncn2[C@H]1CC[C@@H](CO)O1 | 4300 | – | – | 4500 | – | 40000 | – | > 250000 | -0.28 | – | >57 | – | – | – | – | – | – | > 50 |
| Nc1ncnc2c1ncn2[C@H]1C=C[C@@H](CO)O1 | 30000 | < 0.6 | > 50 | 50000 | – | 35000 | 3 | 96000 | -0.49 | 0.6 | – | – | – | – | – | – | – | – |
| COc1ccc2c(c1)COP(=O)(OC[C@@H]1C=C[C@H](n3cnc4c(N)ncnc43)O1)O2 (stereo in doubt; 10b (s)) | – | – | > 50 | – | – | – | 125 | 62000 | 0.41 | – | – | 500 | 330 | 12800 | – | – | – | – |
| COc1ccc2c(c1)COP(=O)(OCC1CCC(n3cnc4c(N)ncnc43)O1)O2 (centres undefined) | 47 | 48 | > 50 | 160 | 23.4 | – | 1851 | 87000 | 0.64 | 732 | – | – | – | – | – | – | 3900 | – |
| Cc1cccc2c1OP(=O)(OCC1CCC(n3cnc4c(N)ncnc43)O1)OC2 (centres undefined) | 47 | 31.8 | > 50 | 30 | 44.3 | – | 585 | 28000 | 0.88 | 834 | – | – | – | – | – | – | 1180 | – |
